The source made the active and inactive calls. No cut-off for these calls is given here.
Legend:
[1] = molecular target: Neuronal acetylcholine receptor; alpha4/beta4 (Rattus norvegicus, UniProt P09483+P12392); experiment: Displacement of [3H] epibatidine from rat alpha4beta4 nAChR by beta scintillation counting; format: protein-complex assay
Mus musculus = experiment: Antidepressant activity in BALB/cJ mouse assessed as decrease in immobility at 10 mg/kg, po administered 30 mins prior to testing measured for 6 mins by forced swim test; format: functional, organism-based; set-up: dose 10 mg/kg
In short: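 Male BALB/cJ mice, 8−10 weeks old, housed four per cage on a 12 h light−dark cycle. Drug in injectable water was given by oral gavage (10 mL/kg). After 30 min, each mouse was placed in a glass cylinder with 12 cm of ~23 °C water, and floating immobility was timed over a 6 min trial. Analysis was by ANOVA with Fisher's PLSD post hoc test.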

[2] = molecular target: Histamine H3 receptor (Homo sapiens) (UniProt Q9Y5N1); experiment: Displacement of [3H]alpha-methylhistamine from H3 histamine receptor at 10 uM
[3] = molecular target: Histamine H4 receptor (Homo sapiens) (UniProt Q9H3N8); experiment: Displacement of [3H]Histamine from H4 histamine receptor at 10 uM
[4] = molecular target: Muscarinic acetylcholine receptor M1 (Homo sapiens) (UniProt P11229); experiment: Displacement of [3H]QNB from M1 receptor at 10 uM
[5] = molecular target: Sodium-dependent noradrenaline transporter (Homo sapiens) (UniProt P23975); experiment: Displacement of [3H]Nisoxetine from NET at 10 uM
Cytochrome P450 1A2 = Cytochrome P450 1A2 (Homo sapiens, UniProt P05177); experiment: Inhibition of CYP1A2 up to 10 uM; format: ADME
In short: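 Percent inhibition of CYP isoforms (CYP1A, CYP2C9, CYP2C19, CYP2D6, CYP3A; CYP1A2 reported) with test compound at concentrations up to 10 μM.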

Plasma [6] = experiment: Plasma protein binding in human at 10 uM; format: ADME, cell-free
In short: (§1)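 Binding measured at 10 μM in human plasma and CD-1 mouse plasma; reported as mean percent bound.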

Plasma [7] = experiment: Plasma protein binding in CD1 mouse at 10 uM; format: ADME, cell-free; in short: as §1
[8] = molecular target: 5-hydroxytryptamine receptor 2A (Homo sapiens) (UniProt P28223); experiment: Displacement of [3H]Ketanserin from 5-HT2A at 10 uM
[9] = Displacement of [3H]Baclofen from GABA-B at 10 uM
[10] = Displacement of [3H]PK11195 from PBR at 10 uM
[11] = molecular target: Metabotropic glutamate receptor 5 (Homo sapiens) (UniProt P41594); experiment: Displacement of [3H]MPEP from mGluR5 at 10 uM
[12] = molecular target: Sodium-dependent serotonin transporter (Homo sapiens) (UniProt P31645); experiment: Displacement of [3H]Citalopram from SERT at 10 uM
[13] = molecular target: Cannabinoid receptor 1 (Homo sapiens) (UniProt P21554); experiment: Displacement of [3H]CP55940 from CB1 receptor at 10 uM
Brain = experiment: Half life in CD1 mouse brain at 5 mg/kg, po; format: ADME, organism-based; set-up: dose 5 mg/kg, route oral; conditions: in vivo
In short: (§2)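 Male CD-1 mice given a single oral gavage dose of 5 mg/kg; plasma and brain concentrations measured over time to derive half-lives, Cmax and Tmax.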

Plasma [14] = experiment: Half life in CD1 mouse plasma at 5 mg/kg, po; format: ADME, organism-based; set-up: dose 5 mg/kg, route oral; conditions: in vivo; in short: as §2
[15] = Cmax in CD1 mouse brain at 5 mg/kg, po at 30 mins; format: ADME, organism-based; set-up: dose 5 mg/kg, route oral
In short: (§3)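 Male CD-1 mice received a single oral gavage dose of 5 mg/kg. Drug levels were measured in brain and plasma over time; Cmax and Tmax were taken from the concentration−time profiles.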

Plasma [16] = experiment: Cmax in CD1 mouse plasma at 5 mg/kg, po at 10 mins; format: ADME, organism-based; set-up: dose 5 mg/kg, route oral; conditions: in vivo; in short: as §3
Plasma [17] = experiment: Tmax in CD1 mouse plasma at 5 mg/kg, po; format: ADME, organism-based; set-up: dose 5 mg/kg, route oral; conditions: in vivo; in short: as §2
Nucleic Acid = experiment: Ratio of drug level in brain to plasma in CD1 mouse at 5 mg/kg, po; format: ADME, organism-based; set-up: dose 5 mg/kg, route oral
In short: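 Male CD-1 mice, single 5 mg/kg oral gavage dose; brain-to-plasma ratio calculated as Cmax-brain/Cmax-plasma.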

[18] = molecular target: Vasopressin V1a receptor (Homo sapiens) (UniProt P37288); experiment: Displacement of radioligand from Vasopressin V1A receptor; conditions: concentration not given here
[19] = Displacement of radioligand from oxytocin receptor; conditions: concentration not given here

Chain of Metabotropic glutamate receptor 5 (Homo sapiens) (P41594 21-1212 limits assumed): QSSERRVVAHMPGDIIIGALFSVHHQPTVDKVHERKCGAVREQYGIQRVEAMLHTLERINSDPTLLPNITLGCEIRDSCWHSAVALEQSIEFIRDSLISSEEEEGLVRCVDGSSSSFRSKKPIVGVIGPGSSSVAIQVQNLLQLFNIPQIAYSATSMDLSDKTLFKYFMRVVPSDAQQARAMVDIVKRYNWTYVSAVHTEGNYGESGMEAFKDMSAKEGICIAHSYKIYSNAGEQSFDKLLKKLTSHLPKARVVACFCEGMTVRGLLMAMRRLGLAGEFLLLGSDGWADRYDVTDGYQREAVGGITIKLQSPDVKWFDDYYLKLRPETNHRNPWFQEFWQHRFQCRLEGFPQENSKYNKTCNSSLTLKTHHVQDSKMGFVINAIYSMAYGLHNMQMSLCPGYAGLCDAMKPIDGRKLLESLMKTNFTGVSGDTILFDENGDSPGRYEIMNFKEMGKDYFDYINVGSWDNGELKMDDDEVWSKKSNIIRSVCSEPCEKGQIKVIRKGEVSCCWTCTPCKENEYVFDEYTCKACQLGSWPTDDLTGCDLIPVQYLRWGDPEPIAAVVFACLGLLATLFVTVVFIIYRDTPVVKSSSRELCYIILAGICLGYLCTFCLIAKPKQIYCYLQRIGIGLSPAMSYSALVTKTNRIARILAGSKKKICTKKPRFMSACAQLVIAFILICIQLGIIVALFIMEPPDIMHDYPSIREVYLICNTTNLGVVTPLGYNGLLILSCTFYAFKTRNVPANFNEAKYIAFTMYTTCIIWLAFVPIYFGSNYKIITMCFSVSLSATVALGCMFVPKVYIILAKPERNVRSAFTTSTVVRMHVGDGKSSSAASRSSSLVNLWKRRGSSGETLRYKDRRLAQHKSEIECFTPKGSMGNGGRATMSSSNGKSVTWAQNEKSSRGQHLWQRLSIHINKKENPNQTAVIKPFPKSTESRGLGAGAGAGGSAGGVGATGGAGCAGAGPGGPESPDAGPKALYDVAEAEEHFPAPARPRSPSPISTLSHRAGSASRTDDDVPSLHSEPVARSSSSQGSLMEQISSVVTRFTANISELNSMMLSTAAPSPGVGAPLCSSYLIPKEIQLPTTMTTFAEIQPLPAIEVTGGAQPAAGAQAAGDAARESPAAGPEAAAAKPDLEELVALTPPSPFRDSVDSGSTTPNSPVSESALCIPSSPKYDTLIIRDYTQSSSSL
Chain of Vasopressin V1a receptor (Homo sapiens) (P37288 whole entry, looked up): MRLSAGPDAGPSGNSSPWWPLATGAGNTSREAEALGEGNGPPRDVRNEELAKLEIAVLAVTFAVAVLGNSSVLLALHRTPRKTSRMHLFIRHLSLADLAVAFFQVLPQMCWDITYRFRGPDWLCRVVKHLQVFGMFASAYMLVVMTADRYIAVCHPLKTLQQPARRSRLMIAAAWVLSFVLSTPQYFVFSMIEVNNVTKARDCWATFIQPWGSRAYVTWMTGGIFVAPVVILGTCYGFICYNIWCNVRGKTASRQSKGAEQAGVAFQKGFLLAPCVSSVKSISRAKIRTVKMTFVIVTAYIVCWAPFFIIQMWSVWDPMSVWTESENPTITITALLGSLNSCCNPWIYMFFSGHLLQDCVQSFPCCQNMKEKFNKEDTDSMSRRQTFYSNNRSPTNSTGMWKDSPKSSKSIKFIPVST
Chain of Cytochrome P450 1A2 (P05177 whole entry, canonical isoform): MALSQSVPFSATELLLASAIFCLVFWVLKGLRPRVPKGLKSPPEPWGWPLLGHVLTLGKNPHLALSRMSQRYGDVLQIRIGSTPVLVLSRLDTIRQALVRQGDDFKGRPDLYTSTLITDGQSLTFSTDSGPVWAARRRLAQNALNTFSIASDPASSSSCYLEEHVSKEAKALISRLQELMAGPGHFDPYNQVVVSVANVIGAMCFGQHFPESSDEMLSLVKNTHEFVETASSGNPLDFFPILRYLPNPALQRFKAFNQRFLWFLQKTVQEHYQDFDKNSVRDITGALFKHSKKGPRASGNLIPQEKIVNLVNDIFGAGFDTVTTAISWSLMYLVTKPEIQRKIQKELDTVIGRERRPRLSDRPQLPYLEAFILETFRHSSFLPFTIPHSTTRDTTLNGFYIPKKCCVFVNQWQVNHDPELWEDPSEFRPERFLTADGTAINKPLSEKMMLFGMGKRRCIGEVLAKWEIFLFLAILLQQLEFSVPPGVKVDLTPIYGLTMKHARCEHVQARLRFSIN
Chain of Neuronal acetylcholine receptor; alpha4/beta4 (P09483 whole entry): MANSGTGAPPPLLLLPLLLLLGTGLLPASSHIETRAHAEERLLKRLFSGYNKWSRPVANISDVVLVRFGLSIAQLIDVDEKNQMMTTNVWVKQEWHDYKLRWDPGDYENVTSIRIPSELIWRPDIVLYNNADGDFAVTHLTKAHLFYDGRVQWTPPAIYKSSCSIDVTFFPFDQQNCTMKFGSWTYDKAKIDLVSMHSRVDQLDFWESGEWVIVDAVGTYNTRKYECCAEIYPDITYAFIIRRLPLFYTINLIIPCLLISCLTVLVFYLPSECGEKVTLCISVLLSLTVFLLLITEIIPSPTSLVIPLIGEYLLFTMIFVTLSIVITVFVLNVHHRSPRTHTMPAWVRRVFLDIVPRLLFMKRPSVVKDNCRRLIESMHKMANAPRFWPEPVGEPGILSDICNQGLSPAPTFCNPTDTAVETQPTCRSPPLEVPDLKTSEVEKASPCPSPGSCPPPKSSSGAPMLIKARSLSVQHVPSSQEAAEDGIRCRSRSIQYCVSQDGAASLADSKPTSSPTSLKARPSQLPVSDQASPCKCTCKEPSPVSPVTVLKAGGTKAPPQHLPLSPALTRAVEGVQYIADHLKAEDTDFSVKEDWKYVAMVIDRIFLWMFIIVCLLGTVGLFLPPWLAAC
Chain of Neuronal acetylcholine receptor; alpha4/beta4 (P12392 whole entry): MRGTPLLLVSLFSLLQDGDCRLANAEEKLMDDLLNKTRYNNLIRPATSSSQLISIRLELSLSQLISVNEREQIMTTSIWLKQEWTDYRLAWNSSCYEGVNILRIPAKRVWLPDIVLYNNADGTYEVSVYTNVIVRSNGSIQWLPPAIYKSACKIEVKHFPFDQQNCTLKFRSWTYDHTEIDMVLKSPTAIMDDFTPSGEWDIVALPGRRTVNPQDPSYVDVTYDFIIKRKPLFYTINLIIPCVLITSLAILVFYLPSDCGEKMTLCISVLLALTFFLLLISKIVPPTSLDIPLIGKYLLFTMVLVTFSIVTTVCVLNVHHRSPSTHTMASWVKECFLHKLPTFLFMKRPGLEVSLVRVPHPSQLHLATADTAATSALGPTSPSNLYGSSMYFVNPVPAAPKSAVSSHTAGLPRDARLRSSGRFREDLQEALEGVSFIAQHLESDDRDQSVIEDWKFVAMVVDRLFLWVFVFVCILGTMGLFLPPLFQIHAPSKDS
Chain of Cannabinoid receptor 1 (Homo sapiens) (P21554 whole entry): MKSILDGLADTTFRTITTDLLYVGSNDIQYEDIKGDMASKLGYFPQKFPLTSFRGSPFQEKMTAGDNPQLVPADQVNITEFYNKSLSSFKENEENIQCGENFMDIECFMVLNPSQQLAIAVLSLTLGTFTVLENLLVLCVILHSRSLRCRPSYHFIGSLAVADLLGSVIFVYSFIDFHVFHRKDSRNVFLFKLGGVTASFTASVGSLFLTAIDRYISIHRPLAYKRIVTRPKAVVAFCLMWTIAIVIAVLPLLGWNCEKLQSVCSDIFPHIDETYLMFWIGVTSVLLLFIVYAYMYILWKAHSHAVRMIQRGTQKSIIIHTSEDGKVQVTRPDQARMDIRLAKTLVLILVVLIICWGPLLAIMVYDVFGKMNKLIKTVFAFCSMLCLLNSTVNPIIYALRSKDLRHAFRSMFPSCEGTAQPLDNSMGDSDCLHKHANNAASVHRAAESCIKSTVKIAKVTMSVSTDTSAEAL
Chain of Sodium-dependent serotonin transporter (Homo sapiens) (P31645 whole entry, looked up): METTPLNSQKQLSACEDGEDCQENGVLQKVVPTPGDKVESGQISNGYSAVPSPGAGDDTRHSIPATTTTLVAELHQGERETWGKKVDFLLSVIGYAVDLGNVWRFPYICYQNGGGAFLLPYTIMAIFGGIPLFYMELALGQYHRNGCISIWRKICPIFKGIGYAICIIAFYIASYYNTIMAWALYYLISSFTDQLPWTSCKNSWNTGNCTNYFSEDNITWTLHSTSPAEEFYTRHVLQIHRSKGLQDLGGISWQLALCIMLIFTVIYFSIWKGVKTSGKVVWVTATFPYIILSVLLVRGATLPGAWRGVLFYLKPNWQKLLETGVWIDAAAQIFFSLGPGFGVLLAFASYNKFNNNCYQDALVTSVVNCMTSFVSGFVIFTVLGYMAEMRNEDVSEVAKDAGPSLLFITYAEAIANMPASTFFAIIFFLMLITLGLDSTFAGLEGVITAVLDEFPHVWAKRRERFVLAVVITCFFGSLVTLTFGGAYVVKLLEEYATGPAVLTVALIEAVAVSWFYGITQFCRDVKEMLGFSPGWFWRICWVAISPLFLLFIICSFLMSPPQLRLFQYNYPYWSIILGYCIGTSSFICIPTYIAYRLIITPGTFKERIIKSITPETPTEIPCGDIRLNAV
Chain of Sodium-dependent noradrenaline transporter (Homo sapiens) (P23975 whole entry): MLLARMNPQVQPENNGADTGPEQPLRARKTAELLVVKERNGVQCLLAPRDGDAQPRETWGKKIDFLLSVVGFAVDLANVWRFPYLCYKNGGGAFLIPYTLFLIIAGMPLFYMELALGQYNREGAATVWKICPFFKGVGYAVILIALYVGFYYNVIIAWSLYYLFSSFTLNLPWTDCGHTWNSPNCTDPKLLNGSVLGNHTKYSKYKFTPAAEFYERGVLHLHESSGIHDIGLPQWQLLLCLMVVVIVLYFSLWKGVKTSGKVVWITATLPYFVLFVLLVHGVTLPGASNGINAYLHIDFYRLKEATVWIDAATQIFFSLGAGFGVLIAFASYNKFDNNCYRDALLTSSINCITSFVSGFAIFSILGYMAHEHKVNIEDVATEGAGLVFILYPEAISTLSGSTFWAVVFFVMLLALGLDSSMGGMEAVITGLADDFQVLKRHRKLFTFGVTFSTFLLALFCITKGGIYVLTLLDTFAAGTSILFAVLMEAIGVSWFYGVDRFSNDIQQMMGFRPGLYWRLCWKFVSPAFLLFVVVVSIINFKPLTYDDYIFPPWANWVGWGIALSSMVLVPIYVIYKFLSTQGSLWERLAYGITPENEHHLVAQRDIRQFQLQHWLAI

CNC(=O)OCC[C@H]1C[C@@H]1c1cncc(OC[C@@H]2CCN2)c1
Ki [1]: 0.441 µM | Activity (Mus musculus): Active | inhibition [2]: 5.7% | inhibition [3]: -8% | inhibition [4]: 12.9% | inhibition [5]: 69.6% | inhibition (INH) (Cytochrome P450 1A2): 80% | PPB (Plasma [6]): 8.4% | PPB (Plasma [7]): 23.8%

COCC[C@H]1C[C@@H]1c1cncc(OC[C@@H]2CCN2)c1
Ki [1]: 0.0502 µM | inhibition [8]: 43.7% | inhibition [9]: 3.2% | inhibition [10]: -5.9% | inhibition [11]: 5.1% | inhibition [5]: -0.2% | inhibition [12]: 39.3% | inhibition [13]: -2% | inhibition (INH) (Cytochrome P450 1A2): 70% | t1/2 (Brain): 2.5 h | t1/2 (Plasma [14]): 2.4 h | Cmax [15]: 133 ng/mL | Cmax (Plasma [16]): 359 ng/mL | Tmax (Plasma [17]): 0.167 h | BPR (Nucleic Acid): 0.37 | inhibition [18]: 30.5% | inhibition [19]: -1.4%

OCC[C@H]1C[C@@H]1c1cncc(OC[C@@H]2CCN2)c1
inhibition [8]: 34.2% | inhibition [9]: 8.9% | inhibition [10]: 4.7% | inhibition [11]: 9.1% | inhibition [12]: 42.7% | inhibition [13]: -3.4% | inhibition [18]: 29.1% | inhibition [19]: 9.4%

From ChEMBL document CHEMBL2021777 (J Med Chem, 2012)
